The list is not random: actives were taken first. Their share in the collection is about 5.6%.
MPTP inh – permeability transition pore inhibition | AID 602449 | actives 1.4% (n = 360,000) | inhibition, % at 10 µM | isolated mouse mitochondria, Ca2+ swelling absorbance, 30 min;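 active = inhibition of 50% or more, scaled per plate between neutral and stimulator controls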;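 note: 0% = DMSO wells given calcium and 100% = 1 mM EGTA wells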
aDG glyco up – increases alpha dystroglycan glycosylation | AID 624168 | activation, % at 10 µM | Pro5-aDG cells, alpha-DG glycosylation AlphaScreen (IIH6); 0% Pro5, 100% B10-LARGE cell signal | actives 0.22% (n = 360,000);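 active = activation of at least 8% versus controls, or a plate z-score of at least 8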;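 note: Pro5 are CHO cells carrying HIG-tagged alpha-DG that lacks glycosylation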
UPR XBP1 act – activators of adaptive arm of unfolded protein response (XBP1); CHO-XBP1 luciferase reporter, IRE1-XBP1 UPR activation, luminescence; percent of tunicamycin response, DMSO as zero; activation, % at 20 µM; actives 0.33% (n = 330,000);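 active = versus positive control, 20 µM dose yields 30% or more activation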;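 note: 100% = tunicamycin at 10 µg/mL and 0% = DMSO only wells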
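Material: CHO cell line with stable XBP1 luciferase reporter; schedule: 16-18 h cell attachment at 37 °C, then 6 h compound exposure; signal: glow luminescence from Steady-Glo reagent; medium: serum-containing F12 medium, 10% FBS; benchmarks: tunicamycin 10 µg/mL and vehicle-only wells; read-out: percent activation relative to tunicamycin reference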
CHOP inhibitor – inhibitors of CHOP induction in ER stress response; CHO-K1 CHOP-promoter luciferase, tunicamycin-induced, 15-18 h; inhibition, % at 10 µM; actives 3.8% (n = 220,000); AID 2732;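 active = compounds that reduced the stress-induced luciferase reporter signal by more than about 70% of percent inhibition, limit read from the data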;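 note: 0% = tunicamycin plus vehicle and 100% = wells without tunicamycin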
GRIN3A LBD mod – modulators (binders) of human NR3A ligand-binding domain; Tm shift relative to glycine control, % at 25 µM; actives 2.5% (n = 340,000); NR3A LBD differential scanning fluorimetry, Tm shift; 0% = protein alone, 100% = glycine-bound protein;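 active = melting temperature shift of at least 10% of the positive control shift, at one fixed dose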
UPR CHOP act – activators of apoptotic arm of unfolded protein response (CHOP) | CHO-CHOP luciferase reporter, UPR activation, luminescence; percent of tunicamycin response over DMSO baseline | activation, % at 10 µM | actives 0.34% (n = 330,000) | AID 449763;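 active = at 10 µM dose, activation of 40% or more, normalized to positive control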;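 note: 100% = tunicamycin at 10 µg/mL and 0% = DMSO alone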
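System: CHO CHOP reporter cells. Amount: 500 cells per well. Buffer or medium: F12 medium, 10% FBS. Compound dosing: one dose, 10 µM in 0.5% DMSO. Incubation: 6 h compound exposure at 37 °C after overnight seeding. Technique: Steady-Glo luciferase luminescence. Benchmarks: tunicamycin and DMSO controls.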
An asterisk follows results filed as active; x = no result given.

SMILES | MPTP inh | aDG glyco up | UPR XBP1 act | CHOP inhibitor | GRIN3A LBD mod | UPR CHOP act
c1ccc2c(c1)[nH]c1c3ccccc3sc21 | 4.9 | -0.2 | -5.0 | 19.4 | 23.6* | 4.3
Cc1occc1C(=O)N=Nc1c(O)[nH]c2ccc(Br)cc12 | x | x | 0.6 | -66.0 | x | 4.7
Cc1cccnc1Nc1nc(-c2ccccc2)cs1 | -0.2 | -0.1 | -3.8 | x | -15.2 | 4.8
CCCCCCN1C[C@H](O)[C@@H](n2cc(COC(=O)c3ccccc3)nn2)C[C@@H]1c1ccccc1 | 0.5 | 0.1 | x | x | x | x
Cc1cccc(-c2nc(=S)c3c(o2)CCCC3)c1 | -1.8 | 0.0 | 0.9 | 76.6* | 2.2 | 4.9
Cn1c(SCC(=O)c2ccc(O)c(O)c2)nnc1-c1ccccc1 | 0.4 | 0.0 | 0.5 | x | -0.5 | 0.8
C=CCN=C1S/C(=C\N(C)C)C(=O)N1S(=O)(=O)c1ccc(C)cc1 | -1.8 | 0.5 | 0.5 | x | 12.0* | 0.2
c1ccc(-c2nn3c(C4CCCCC4)nnc3s2)cc1 | -0.5 | -0.2 | 2.2 | 77.9* | 0.0 | 0.9
O=c1cc(CN2CCN(Cc3ccc(F)cc3)C(CCO)C2)[nH]c2ccccc12 (centres undefined) | 0.9 | -0.1 | -6.4 | x | 2.0 | 1.8
COc1ccc(-c2noc(CCC(=O)NCc3cc(Br)ccc3OC)n2)cc1 | 0.0 | 0.3 | -2.3 | 45.4 | -5.5 | 3.7
O=C(O)c1cc(N/N=C/c2c[nH]c3ccccc23)ccc1Cl | -2.1 | 0.0 | -2.9 | x | 21.7* | 1.6
O=C(CSc1nnc(-c2n[nH]c3ccccc23)n1-c1ccccc1)Nc1cccc(Cl)c1 | 1.4 | 0.2 | -2.0 | 51.1 | 22.2* | 3.6
Cc1cc(C)cc(OCC(=O)Nc2ccccc2N2CCCCC2)c1 | -1.2 | 0.4 | -2.9 | 86.0* | -0.1 | 0.5
O=C(CN(C(=O)c1csnn1)c1ccc(Cl)cc1)NCc1ccc2c(c1)OCO2 | 1.8 | 0.2 | 3.2 | x | -1.9 | 2.7
Cc1ccc(N2C(=O)CC(N3CCc4ccccc43)C2=O)cc1Cl (centres undefined) | 2.5 | -0.1 | 1.9 | 19.2 | -2.1 | 3.3
COc1ccc(-c2csc(NC(C)c3nc4cc(C(F)(F)F)ccc4n3CCOCCO)n2)cc1 (centres undefined) | 0.4 | 0.2 | 0.3 | x | 4.2 | 2.0
Oc1ccc(Nc2nc(-c3ccccc3F)nc3ccccc23)cc1 | 0.7 | -0.2 | 1.2 | x | 25.2* | -0.2
O=C(Cc1ncc(C(F)(F)F)cc1Cl)NCCc1ccccn1 | -2.1 | 0.0 | -0.3 | 32.4 | -0.3 | 0.7
COc1cccc(NC(=O)COc2ncnc3sc(C)c(C)c23)c1 | 3.2 | 0.1 | -0.8 | 27.9 | -1.6 | 0.6
Cc1ccc(F)cc1CNC(=O)C1CCC(=O)N(CCCN2CCCC2=O)C1 (centres undefined) | -1.5 | 0.1 | 5.3 | x | 13.1* | -0.3
CCCCN(C)CCCNC(=O)CN1C(=O)COc2ccc(S(=O)(=O)N3CCOCC3)cc21 | -1.2 | -0.2 | -4.5 | x | -0.5 | 0.2
NC(=O)c1nsc(C(=O)N(c2cccc(F)c2)C(C(=O)NC2CCCC2)c2ccco2)c1N (centres undefined) | -0.8 | 0.0 | 0.3 | x | 2.8 | 0.1
CCN(CC(=O)Nc1c(F)cccc1F)C(=O)CN1C(=O)NC2(CCCC2)C1=O | -2.1 | 0.0 | -1.7 | x | x | 3.0
Cc1cc(N/N=C/c2ccccc2O)c2ccccc2n1 | 13.3 | 0.7 | -4.5 | x | -7.8 | 0.6
c1coc(-c2nc3c4c5c(sc4ncn3n2)CCCC5)c1 | 0.5 | -0.2 | 2.3 | 78.9* | 0.5 | -0.5
SMILES | MPTP inh | aDG glyco up | UPR XBP1 act | CHOP inhibitor | GRIN3A LBD mod | UPR CHOP act
COc1ccc(/C=C(/NC(=O)c2ccc(Br)o2)C(=O)Nc2cccc(C(=O)O)c2)cc1 | 0.5 | 0.4 | x | x | x | x
Nc1nc(-c2ccccc2)c(CCCNc2ccccc2)c(=O)[nH]1 | 2.3 | -0.1 | x | x | -3.6 | x
Cc1c(Cl)c([N+](=O)[O-])nn1CCCC(=O)N(Cc1ccccc1)Cc1ccccc1 | 4.2 | 4.6 | -1.8 | 73.4* | -8.1 | 3.1
O=C(/C=C/c1ccc(F)cc1)NC(=S)Nc1ccccc1C(=O)NC1CCCCC1 | 0.7 | -0.2 | -3.9 | -4.6 | 0.5 | 1.6
COc1ccc(-c2nsc3c(N4CCCCC4)ncnc23)cc1 | 0.2 | -0.1 | -5.3 | 82.1* | 0.8 | -7.8
Cc1cccc(C(=O)NCC(=O)NNC(=O)c2ccccc2O)c1 | -1.4 | -0.1 | -4.3 | x | 14.1* | -0.5
Cc1ccc(NC(=O)Cc2nnc(SCC(=O)c3ccc(Br)cc3)n2C)cc1 | -1.4 | 0.0 | -2.2 | 88.3* | -22.6 | 0.1
COc1ccc(C(=O)c2sc3nc(-c4ccc(OC)cc4)ccc3c2N)cc1 | 3.9 | 0.4 | 3.3 | 20.2 | -1.9 | 1.3
COc1cc(C=NNc2ccccc2)ccc1OC(=O)c1ccccc1 | -1.0 | -0.1 | x | x | x | x
CN1CCN(S(=O)(=O)c2ccc(NC(=O)Nc3cccc(Cl)c3)cc2)CC1 | 16.7 | 0.7 | -1.9 | 31.9 | 14.2* | -1.5
COc1ccc(-n2nc(C(=O)Nc3nc4ccc(OC)cc4s3)c3ccccc3c2=O)c(OC)c1 | x | x | 2.7 | 87.9* | x | -2.1
Cc1cc(C(=O)Nc2cccc(C(=O)O)c2)oc1C | -2.6 | -0.1 | -9.4 | 74.8* | 0.0 | -10.5
CC(=O)c1c(OC(=O)c2ccccc2)c2ccccc2n1C | -0.8 | 0.3 | 5.3 | 70.5* | 1.9 | 0.1
N#CCC(CNc1ncc(C(F)(F)F)cc1Cl)OC(=O)c1ccc(Cl)cc1Cl (centres undefined) | 4.2 | -0.1 | 4.8 | 61.4 | 14.2* | -0.2
COc1cc2oc3cc(C)oc(=O)c3c2cc1OC | 0.1 | -0.1 | 0.0 | 11.2 | 16.4* | -0.1
CCS(=O)(=O)c1ccc2oc(Nc3ccc(OC)cc3)nc2c1 | 1.6 | 0.0 | 1.9 | -16.5 | -31.4 | 0.7
O=C(CN1C(=O)NC(Cc2ccccc2)C1=O)Nc1ccc(OC(F)(F)F)cc1 (centres undefined) | -0.2 | -0.1 | -1.3 | x | 15.2* | -3.3
CCOc1ccccc1NC(=O)NC(=O)N(C)S(=O)(=O)c1ccc(C)cc1 | 4.6 | 0.4 | -0.3 | 57.6 | -1.6 | -0.2
CCc1ccc(/C=C(\C#N)C(=O)NC2CCS(=O)(=O)C2)cc1 (centres undefined) | 1.1 | 0.1 | -0.5 | x | 0.4 | -0.5
FC(F)(F)c1cc(-c2ccccc2)nc(NCc2cccs2)n1 | 2.7 | 0.5 | -1.5 | 75.2* | -30.4 | 1.3
COc1ccc2c(c1)c1ncn(CCN3CCNCC3)c(=O)c1n2C | -0.7 | 0.0 | -2.5 | 73.5* | 0.9 | -1.0
O=c1oc2ccc(Cl)cc2cc1-c1ccccc1 | 2.1 | -0.2 | 2.0 | -8.5 | 14.1* | 2.8
